Test [1] relates to Staphylococcus aureus. Description: Antimicrobial activity against Staphylococcus aureus by agar plate diffusion assay. The format is functional. The method in brief: (§1)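 Agar plate diffusion. Overnight cultures of each organism were seeded into molten LB or Middlebrook 7H9 medium with 1% glycerol and 1.5% agar, held at 50 °C, and poured as plates. Samples in 10 µL MeOH were spotted onto the surface and tested up to 500 µg/mL. Positive controls were penicillin G, novobiocin and streptomycin. Plates were incubated overnight at 37 °C.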

Test [2] concerns NCI-H460. Description: Cytotoxicity against human H460 cells after 72 hrs by MTS assay. In kind it is functional, cell-based. The procedure, abridged:
(§2)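 Continuous 72 h exposure with MTS read-out. IC50 is the concentration reducing cellular proliferation by 50% relative to untreated controls.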
(Tetrazolium dyes change colour on reduction, which living cells bring about.)

In test [3] the test system is MCF7. The test can be described thus: Cytotoxicity against human MCF7 cells after 72 hrs by MTS assay. The format is functional, cell-based. To be noted: MCF7, 72 h. The method in brief:
as §2

Test [4] has as its system MDA-MB-435. The test can be described thus: Cytotoxicity against human MDA-MB-435 cells after 72 hrs by MTS assay. The settings on record: MDA-MB-435, 72 h. The format is functional, cell-based. The procedure, abridged:
(§3)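 Cells were grown in RPMI 1640 with 10% FBS, penicillin and streptomycin. They were plated at 2500 (HT-29) or 5000 (MDA-MB-435) cells/well and preincubated 16 h at 37 °C in 5% CO2. Test substance was added at final 25, 5, 1, 0.2 and 0.04 µg/mL for 72 h. Read-out was MTS. IC50 is the concentration giving 50% reduction in proliferation versus untreated controls.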

Test [5] deals with Escherichia coli. The test can be described thus: Antimicrobial activity against Escherichia coli by agar plate diffusion assay. The format is functional. The procedure, abridged: as §1
Test [6] relates to Bacillus subtilis. Description: Antimicrobial activity against Bacillus subtilis by agar plate diffusion assay. The format is functional. The procedure, abridged: as §1
Test [7] deals with HT-29. The test can be described thus: Cytotoxicity against human HT-29 cells after 72 hrs by MTS assay. The format is functional, cell-based. To be noted: HT-29, 72 h. The procedure, abridged: as §3
Test [8] concerns the target Transcription factor p65 (Homo sapiens, UniProt Q04206). Description: Inhibition of NFkappa p65 isolated from nuclear extract of human HeLa cells by ELISA. In kind it is cell-free. On the technique in general: In an ELISA, binding on a coated surface is turned into a signal by an enzyme label.
Test [9] relates to SF-268. The test can be described thus: Cytotoxicity against human SF268 cells after 72 hrs by MTS assay. In kind it is functional, cell-based. The procedure, abridged:
as §2

Test [10] deals with Mycolicibacterium smegmatis. The test can be described thus: Antimicrobial activity against Mycobacterium smegmatis by agar plate diffusion assay. In kind it is functional. The method in brief:
as §1

Test [11] deals with Escherichia coli. Description: Antimicrobial activity against Escherichia coli at 100 ug/mL by agar plate diffusion assay. The format is functional, organism-based. The procedure, abridged: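 Agar plate diffusion: overnight E. coli culture seeded into molten LB or Middlebrook 7H9 medium with 1% glycerol and 1.5% agar, held at 50 °C, then poured as assay plates. Samples dissolved in 10 µL MeOH were applied to the plate surface, and controls were treated the same way. Plates were incubated overnight at 37 °C.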

Test [12] deals with HT-29. Description: Inhibition of mitochondrial membrane potential in human HT-29 cells using JC1 dye staining by fluorescence plate reader assay. In kind it is functional, cell-based. The method in brief:
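HT-29 cells exposed to a range of test concentrations, then loaded with JC-1 dye and washed to remove unbound stain. Fluorescence read for monomers (ex 485/em 530 nm, apoptotic) and aggregates (ex 560/em 595 nm, healthy). Staurosporine positive control. Triplicate measurements, at least two independent experiments; IC50 reported.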

SMILES strings stand for the structures. Calls of active or inactive are those of the source. The calls are words filed in the database; no cut-off is given here.

In ChEMBL document CHEMBL1800017, “Resorcylic acid lactones with cytotoxic and NF-κB inhibitory activities and their structure-activity relationships” (J Nat Prod, 2011) one finds MIC, IC50 and inhibition data, which are given here for 16 compounds.

Chain of Transcription factor p65 (Q04206 whole entry): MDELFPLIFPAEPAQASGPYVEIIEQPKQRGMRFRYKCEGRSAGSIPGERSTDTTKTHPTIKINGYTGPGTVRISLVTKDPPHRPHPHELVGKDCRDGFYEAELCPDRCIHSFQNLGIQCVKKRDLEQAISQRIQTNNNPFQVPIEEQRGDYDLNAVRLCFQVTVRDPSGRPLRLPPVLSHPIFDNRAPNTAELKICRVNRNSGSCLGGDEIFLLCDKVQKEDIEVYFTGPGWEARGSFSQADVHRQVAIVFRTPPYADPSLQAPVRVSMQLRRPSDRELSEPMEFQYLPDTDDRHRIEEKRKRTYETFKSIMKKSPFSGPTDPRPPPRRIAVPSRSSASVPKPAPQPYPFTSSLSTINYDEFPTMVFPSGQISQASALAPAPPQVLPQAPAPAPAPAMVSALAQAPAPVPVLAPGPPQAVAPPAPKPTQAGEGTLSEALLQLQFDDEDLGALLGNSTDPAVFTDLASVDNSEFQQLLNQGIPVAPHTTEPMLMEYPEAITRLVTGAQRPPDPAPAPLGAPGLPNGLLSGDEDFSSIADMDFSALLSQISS

The MIC is the lowest concentration found to suppress growth. The low end stands for a more susceptible organism, the high end for a less susceptible organism. The IC50 is the concentration needed to halve the response being measured. Lower therefore signals inhibition by little substance. In the case of `C[C@H]1C/C=C\C(=O)[C@@H](O)[C@@H](O)C/C=C/c2cc(O)cc(O)c2C(=O)O1`, the MIC in [1], in test [5], in test [6] and in test [10] was more than 500 µg/mL in each case. The IC50 in test [2] (Homo sapiens, NCI-H460, 72 h) came to 4.1 µM; in test [3] it was 10.3 µM; in test [4], 15.8 µM; in test [7], 11.5 µM; in test [8] it was 0.75 µM; in test [9] (Homo sapiens, SF-268, 72 h), 8.9 µM.
As for `COc1cc(O)c2c(c1)/C=C/C[C@H](O)[C@H](O)C(=O)CCC[C@H](C)OC2=O`, the MIC in test [1], in test [5], in test [6] and in [10] was more than 500 µg/mL in each case. Besides, the IC50 in [2] (Homo sapiens, NCI-H460, 72 h) was more than 25 µM; in [3], more than 50 µM; in test [4] it was more than 50 µM; in test [7] it was more than 50 µM; in test [8], more than 50 µM; in test [9] (Homo sapiens, SF-268, 72 h), more than 50 µM.
In the case of `COc1cc(O)c2c(c1)/C=C/C[C@H](O)[C@H](O)[C@H](O)/C=C/C[C@H](C)OC2=O`, the MIC in test [1], in test [6] and in [10] was more than 500 µg/mL throughout. In addition, the IC50 in [2] (Homo sapiens, NCI-H460, 72 h) was more than 100 µM; in test [3], more than 100 µM; in test [4], more than 25 µM; in test [7], more than 25 µM; in [8] it was more than 50 µM; in [9] (Homo sapiens, SF-268, 72 h), more than 100 µM.
In the case of `COc1cc(O)c2c(c1)/C=C/C[C@H](O)[C@H](O)C(=O)/C=C/C[C@H](C)OC2=O`, the MIC in test [1] and in [10] was more than 500 µg/mL in each case. For the same compound, the IC50 in test [3] is 4.9 µM; in [4], 5.5 µM; in test [7], 4.4 µM; in test [8], 11.5 µM; in test [9] (Homo sapiens, SF-268, 72 h), 5.6 µM.
Consider `CC1(C)S[C@@H]2[C@H](NC(=O)Cc3ccccc3)C(=O)N2[C@H]1C(=O)O`, for which, in [11], the inhibition entry was “Active”.
For `CN[C@@H]1C[C@H]2O[C@@](C)([C@@H]1OC)n1c3ccccc3c3c4c(c5c6ccccc6n2c5c31)C(=O)NC4` [STAUROSPORINE], the IC50 in test [12] came out at 0.0025 µM.
`C[C@H]1CCC[C@@H](O)CCCCCc2cc(O)cc(O)c2C(=O)O1` (stereo in doubt; 12) [TALERANOL]: the figures for the IC50 in test [2] (nci-h460) and in [9] (sf-268) were 9.5 µM and more than 25 µM, respectively.
Turning to `COC(=O)[C@H]1[C@@H](O)[C@@]2(O)c3c(OC)cc(O[C@@H]4O[C@@H]([C@H](O)CO)CO[C@H]4OC)cc3O[C@@]2(c2ccc(OC)cc2)[C@@H]1c1ccccc1` [SILVESTROL], the IC50 is 0.006 µM in [4] and 0.004 µM in test [7].
As to `COc1cc(O)c2c(c1)/C=C/C[C@H](O)[C@H](O)C(=O)/C=C\C[C@H](C)OC2=O`, the IC50 in [2] (Homo sapiens, NCI-H460, 72 h) turned out to be 1.2 µM; in test [3] it was 3.8 µM; in test [4], 3.3 µM; in test [7], 3.6 µM; in test [8], 0.25 µM; in test [9] (Homo sapiens, SF-268, 72 h), 5.1 µM. Also, the MIC in test [5], in [6] and in [10] was more than 500 µg/mL each time.
With `C[C@H]1CCCC(=O)CCC/C=C/c2cc(O)cc(O)c2C(=O)O1` [ZEARALENONE], the IC50 in [2] (Homo sapiens, NCI-H460, 72 h) is more than 25 µM; in [3] it was more than 25 µM; in test [9] (Homo sapiens, SF-268, 72 h), more than 50 µM.
Turning to `COc1cc(O)c2c(c1)/C=C/C[C@H](O)[C@H](O)[C@@H](O)/C=C/C[C@H](C)OC2=O` [ZEAENOL], the IC50 was more than 100 µM in [2] (Homo sapiens, NCI-H460, 72 h); more than 100 µM in test [3]; more than 25 µM in test [4]; more than 25 µM in [7]; more than 50 µM in test [8]; more than 100 µM in test [9] (Homo sapiens, SF-268, 72 h). Moreover, the MIC in test [5] and in [10] was more than 500 µg/mL in each case.
In the case of `C[C@H]1CCC[C@@H](O)CCCCCc2cc(O)cc(O)c2C(=O)O1` (stereo in doubt; 10) [TALERANOL], the IC50 in test [2] (Homo sapiens, NCI-H460, 72 h) was 15.4 µM; in test [3], more than 25 µM; in test [9] (Homo sapiens, SF-268, 72 h), more than 50 µM.
As to `COc1cc(O)c2c(c1)[C@H]1O[C@@H]1C[C@H](O)[C@H](O)C(=O)/C=C\C[C@H](C)OC2=O` [HYPOTHEMYCIN], the IC50 in test [2] (Homo sapiens, NCI-H460, 72 h) amounted to 4.3 µM; in [3], 16.3 µM; in test [9] (Homo sapiens, SF-268, 72 h), 12.7 µM.
In the same order, the values of `C[C@H]1CCC[C@H](O)CCCCCc2cc(O)cc(O)c2C(=O)O1` [ZERANOL] are more than 50 µM, more than 50 µM and more than 50 µM.
In the same order, the values of `CC[C@@]1(O)C(=O)OCc2c1cc1n(c2=O)Cc2cc3ccccc3nc2-1` [CAMPTOTHECIN] are less than 0.01 µM, 0.07 µM and 0.04 µM.
Regarding `C[C@H]1CCCC(=O)CCCCCc2cc(O)cc(O)c2C(=O)O1` [ZEARALANONE], the IC50 in test [2] (Homo sapiens, NCI-H460, 72 h) was more than 25 µM; in [3], more than 25 µM; in test [9] (Homo sapiens, SF-268, 72 h), more than 50 µM.
